Reference: ChEMBL document CHEMBL4396949, “Anti-cancer potential of novel glycosylated 1,4-substituted triazolylchalcone derivatives” (Bioorg Med Chem Lett, 2019)

Assays:
[1] = system: MCF7; assay: Antiproliferative activity against human MCF7 cells incubated for 24 hrs by MTT assay; assay type: functional; conditions: MCF7, 24 h, read-out: LD50 (the source's name)
In short: (§1)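 Cells exposed to compounds at […]; viability read by MTT assay. LD50 derived from concentration-response. MDA-MB-468: triple-negative (ER-, PR-, HER2-) breast cancer. MCF-7: ER+, PR+, HER2- breast cancer. WI-38: non-cancerous lung fibroblasts. Selectivity index taken as WI-38 LD50 divided by cancer-cell LD50.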

[2] = system: MDA-MB-468; assay: Antiproliferative activity against human MDA-MB-468 cells incubated for 24 hrs by MTT assay; assay type: functional; conditions: MDA-MB-468, 24 h, read-out: LD50 (the source's name); in short: as §1
[3] = Antiproliferative activity against human WI38 cells incubated for 24 hrs by MTT assay; assay type: cell-based, WI-38; conditions: read-out: LD50; in short: as §1
[4] = Selectivity index, ratio of LD50 for human WI38 cells to LD50 for human MCF7 cells; assay type: toxicity; conditions: WI38 cells and MCF7 cells, read-out: Selectivity Index
In short: (§2)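 MTT cytotoxicity after exposure to […] in MDA-MB-468, MCF-7 and WI-38 fibroblasts; LD50 determined per line; selectivity index calculated as WI-38 LD50 divided by cancer-cell LD50.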

[5] = Selectivity index, ratio of LD50 for human WI38 cells to LD50 for human MDA-MB-468 cells; assay type: toxicity; conditions: WI38 cells and MDA-MB-468 cells, read-out: Selectivity Index; in short: as §2

Row | SMILES | CC50 [1] | CC50 [2] | CC50 at 24 h [3] | selectivity ratio [4] | selectivity ratio [5]
1 | O=C(/C=C/c1ccccc1Cl)c1ccc(OCc2cn([C@@H]3O[C@H](CO)[C@@H](O)[C@H](O)[C@H]3O)nn2)cc1 | 72 µM | 64 µM | 68 µM | 0.94 | 1.06
2 | COc1cccc(/C=C/C(=O)c2ccc(OCc3cn([C@@H]4O[C@H](CO)[C@@H](O)[C@H](O)[C@H]4O)nn3)cc2)c1 | 63 µM | 77 µM | 73 µM | 1.16 | 0.94
3 | O=C(/C=C/c1cccc([N+](=O)[O-])c1)c1ccc(OCc2cn([C@@H]3O[C@H](CO)[C@@H](O)[C@H](O)[C@H]3O)nn2)cc1 | 59 µM | 64 µM | 69 µM | 1.17 | 1.07
4 | COc1ccc(/C=C/C(=O)c2ccc(OCc3cn([C@@H]4O[C@H](CO)[C@@H](O)[C@H](O)[C@H]4O)nn3)cc2)cc1 | 53 µM | 39 µM | 72 µM | 1.36 | 1.84
5 | COc1cc(/C=C/C(=O)c2ccc([N+](=O)[O-])cc2)ccc1OCc1cn([C@@H]2O[C@H](CO)[C@@H](O)[C@H](O)[C@H]2O)nn1 | 76 µM | 68 µM | 75 µM | 0.99 | 1.02
6 | COc1ccc(/C=C/C(=O)c2ccc(OCc3cn([C@@H]4O[C@H](CO)[C@@H](O)[C@H](O)[C@H]4O)nn3)cc2)cc1OCc1ccccc1 | 84 µM | 64 µM | 105 µM | 1.25 | 1.64
7 | COc1cc(/C=C/C(=O)c2ccc(C#N)cc2)ccc1OCc1cn([C@@H]2O[C@H](CO)[C@@H](O)[C@H](O)[C@H]2O)nn1 | 78 µM | 82 µM | 88 µM | 1.13 | 1.07
8 | O=C(/C=C/c1ccc(OCc2ccccc2)cc1)c1ccc(OCc2cn([C@@H]3O[C@H](CO)[C@@H](O)[C@H](O)[C@H]3O)nn2)cc1 | 79 µM | 57 µM | 68 µM | 0.86 | 1.19
9 | COc1ccc(/C=C/C(=O)c2ccc(OCc3cn([C@@H]4O[C@H](CO)[C@@H](O)[C@H](O)[C@H]4O)nn3)cc2)cc1OC | 115 µM | 88 µM | 95 µM | 0.83 | 1.08
10 | O=C(/C=C/c1ccc([N+](=O)[O-])cc1)c1ccc(OCc2cn([C@@H]3O[C@H](CO)[C@@H](O)[C@H](O)[C@H]3O)nn2)cc1 | 54 µM | 43 µM | 64 µM | 1.19 | 1.49
11 | CC(=O)O[C@H]1C(=O)[C@@]2(C)[C@H]([C@H](OC(=O)c3ccccc3)[C@]3(O)C[C@H](OC(=O)[C@H](O)[C@@H](NC(=O)c4ccccc4)c4ccccc4)C(C)=C1C3(C)C)[C@]1(OC(C)=O)CO[C@@H]1C[C@@H]2O [PACLITAXEL] | 29 µM | 27 µM | 35 µM | 1.2 | 1.29
12 | COc1cc([C@@H]2c3cc4c(cc3[C@@H](O[C@@H]3O[C@@H]5CO[C@@H](C)O[C@H]5[C@H](O)[C@H]3O)[C@H]3COC(=O)[C@H]23)OCO4)cc(OC)c1O [ETOPOSIDE] | 38 µM | 34 µM | 36 µM | 0.95 | 1.06
13 | COc1ccc(C(=O)/C=C/c2ccc(OCc3cn([C@@H]4O[C@H](CO)[C@@H](O)[C@H](O)[C@H]4O)nn3)c(OC)c2)cc1OC | 66 µM | 67 µM | 96 µM | 1.45 | 1.43
14 | COc1cc(/C=C/C(=O)c2ccc(Br)cc2)ccc1OCc1cn([C@@H]2O[C@H](CO)[C@@H](O)[C@H](O)[C@H]2O)nn1 | 99 µM | 65 µM | 89 µM | 0.9 | 1.37
15 | COc1cc(/C=C/C(=O)c2ccc(OCc3cn([C@@H]4O[C@H](CO)[C@@H](O)[C@H](O)[C@H]4O)nn3)cc2)cc(OC)c1 | 72 µM | 33 µM | 52 µM | 0.72 | 1.56
16 | COc1cc(/C=C/C(=O)c2cc(OC)c(OC)c(OC)c2)ccc1OCc1cn([C@@H]2O[C@H](CO)[C@@H](O)[C@H](O)[C@H]2O)nn1 | 87 µM | 73 µM | 67 µM | 0.77 | 0.92
17 | O=C(/C=C/c1ccc(Cl)c(Cl)c1)c1ccc(OCc2cn([C@@H]3O[C@H](CO)[C@@H](O)[C@H](O)[C@H]3O)nn2)cc1 | 65 µM | 59 µM | 55 µM | 0.85 | 0.93
18 | COc1cc(/C=C/C(=O)c2ccc(OCc3cn([C@@H]4O[C@H](CO)[C@@H](O)[C@H](O)[C@H]4O)nn3)cc2)cc(OC)c1OC | 84 µM | 51 µM | 54 µM | 0.64 | 1.06
19 | COc1ccccc1/C=C/C(=O)c1ccc(OCc2cn([C@@H]3O[C@H](CO)[C@@H](O)[C@H](O)[C@H]3O)nn2)cc1 | 97 µM | 79 µM | 103 µM | 1.06 | 1.3
20 | COc1cc(/C=C/C(=O)c2ccccc2)ccc1OCc1cn([C@@H]2O[C@H](CO)[C@@H](O)[C@H](O)[C@H]2O)nn1 | 123 µM | 89 µM | 98 µM | 0.8 | 1.1
21 | CCOc1ccc(/C=C/C(=O)c2ccc(OCc3cn([C@@H]4O[C@H](CO)[C@@H](O)[C@H](O)[C@H]4O)nn3)cc2)cc1 | 68 µM | 74 µM | 78 µM | 1.15 | 1.05
22 | O=C(/C=C/c1cc(Cl)cc(Cl)c1)c1ccc(OCc2cn([C@@H]3O[C@H](CO)[C@@H](O)[C@H](O)[C@H]3O)nn2)cc1 | 74 µM | 62 µM | 64 µM | 0.86 | 1.03
